Bioassay records deposited in PubChem by several laboratories.
PDI turbidity – inhibitors of human PDI, primary screen, biochemical, turbidity, single point, plate reader; Protein disulfide-isomerase (Homo sapiens), P07237; PDI insulin aggregation turbidity, A650, 90 min; inhibition, % at 10 µM; 0.052% of 350,000 active; AID 588391, 2011;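 active = mean inhibition across replicates of 30% or more, whatever share of single replicates reach that level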
CAL PDZ FP-1 – CAL PDZ peptide-binding inhibitors, primary screen, biochemical, fluorescence polarization, Cer-tagged CAL PDZ, HTS; 0.02% of 330,000 active; inhibition, % at 20 µM; purified CAL PDZ, TMR-peptide fluorescence polarization, 1 h; AID 504414, 2011; Golgi-associated PDZ and coiled-coil motif-containing protein (Homo sapiens), Q9HD26;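 active = highest replicate inhibition of at least 40%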;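 also: plate controls were DMSO neutral control wells for no effect and unlabeled competitor peptide control wells for full effect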
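material = purified tagged CAL PDZ domain construct (CerCALP) | buffer or medium = sodium phosphate/NaCl buffer pH 7.4 with TCEP, IgG, Thesit | reagent = TMR-labelled reporter peptide T*-PRC34 bound in PDZ groove | incubation = 1 h room-temperature incubation prior to read | measured by = fluorescence polarization (mP) | evaluation = percent inhibition from loss of millipolarization | control set = unlabelled peptide and DMSO controls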
CAL PDZ FP-2 – untagged CAL PDZ binding inhibitors, primary screen, biochemical, fluorescence polarization, HTS | Golgi-associated PDZ and coiled-coil motif-containing protein (Homo sapiens), Q9HD26 | purified CAL PDZ, TMR-peptide fluorescence polarization, 1 h | inhibition, % at 24.9 µM | 0.92% of 300,000 active | AID 602252, 2012;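 active = mean inhibition of at least 30% with at least half of replicates also reaching 30%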;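 also: 0% = DMSO neutral control and 100% = excess unlabeled competitor peptide PRC23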
ERAP1 inh – human ERAP1 aminopeptidase inhibitors, primary screen, biochemical, single point, plate reader; AID 652197, 2013; 0.15% of 340,000 active; inhibition, % at 10.7 µM; recombinant ERAP1, Leu-AMC fluorescence, 60 min; Endoplasmic reticulum aminopeptidase 1 (Homo sapiens), Q9NZ08;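 active = mean replicate inhibition of at least 30%, or all replicates individually reaching that 30% level; inactive = mean below 30% and not every replicate reaching it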;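 also: 0% = neutral control wells and 100% = L-leucinethiol positive control wells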
Rin1-Abl PPI inh – inhibitors of Rin1-Abl protein binding, primary screen, biochemical, TR-FRET. inhibition, % at 7.35 µM. 0.4% of 360,000 active. Tyrosine-protein kinase ABL1 (Homo sapiens) + Ras and Rab interactor 1 (Homo sapiens), …; in the data active = inhibition above about 5%, passing the limit was not always enough
ERp5 block – inhibitors of ERp5-driven insulin aggregation, primary screen, biochemical, turbidity, absorbance 650 nm, single point | 90 min | Protein disulfide-isomerase A6 (Homo sapiens), Q15084 | AID 651711, 2012 | inhibition, % at 9.99 µM | 0.05% of 350,000 active;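 active = mean replicate inhibition above about 25%, with every replicate also reaching it, limit read from the data, passing the limit was not always enough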
Target sequence (Q15084 whole entry, looked up): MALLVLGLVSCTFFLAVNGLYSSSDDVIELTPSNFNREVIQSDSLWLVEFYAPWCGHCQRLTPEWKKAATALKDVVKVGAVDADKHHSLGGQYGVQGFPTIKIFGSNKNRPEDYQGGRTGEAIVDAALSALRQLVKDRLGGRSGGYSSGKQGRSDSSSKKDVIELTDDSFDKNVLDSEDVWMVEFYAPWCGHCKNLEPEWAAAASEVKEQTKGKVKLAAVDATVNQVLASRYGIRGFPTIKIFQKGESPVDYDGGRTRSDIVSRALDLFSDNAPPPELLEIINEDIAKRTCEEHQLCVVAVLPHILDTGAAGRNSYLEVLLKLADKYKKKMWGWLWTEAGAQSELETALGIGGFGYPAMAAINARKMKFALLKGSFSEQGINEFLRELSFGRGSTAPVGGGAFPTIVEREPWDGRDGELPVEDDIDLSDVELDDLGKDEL
Numbers without * were called inactive; nt = no result given; + = active, no number. An excerpt weighted towards active compounds, which were near 1.1% of everything screened.

SMILES	PDI turbidity	CAL PDZ FP-1	CAL PDZ FP-2	ERAP1 inh	Rin1-Abl PPI inh	ERp5 block
CCC(=O)N1C[C@H](C)[C@@H](OC)CN(C)C(=O)c2cc(NC(=O)Nc3ccc(Cl)cc3)ccc2OC[C@@H]1C	nt	nt	nt	-2	nt	2
COc1ccc(NC(=O)c2cc(S(=O)(=O)N3CCCCC3)ccc2OC)cc1	-6	-3	0	1	7	1
CN1C[C@@H]2[C@H](c3ccccc31)[C@@H](CO)N2Cc1ccccc1F	nt	nt	nt	0	nt	-2
N#CCC(=O)Nc1ccc(C(=O)OCC(=O)NC(=O)Nc2ccc3c(c2)OCCO3)cc1	2	-2	62*	-1	2	-2
CCOC(=O)c1c(C)[nH]c(C)c1C(=O)CN1C(=O)NC2(CCCCCC2)C1=O	-4	0	35*	1	2	4
COc1ccc(-n2nnnc2/C=C\Nc2ccccc2C(=O)c2ccccc2)cc1	6	0	-4	nt	1	nt
CC1(C(=O)NCc2ccccc2)Cc2c(-c3cccc(C(N)=O)c3)ccnc2O1 (centres undefined)	-6	nt	nt	-1	3	-4
COc1ccc(C(=O)NCc2nnc(SCC(=O)NC3CCCCC3)n2C)cc1	10	-1	-2	30*	3	-1
COc1cccc(/C=N/NC(=O)NC23CC4CC(CC(C4)C2)C3)c1O	8	nt	nt	nt	8.1*	nt
COc1ccccc1NC(=O)N1C[C@@H]2[C@H](c3ccccc31)[C@H](CO)N2Cc1ccccc1F	nt	nt	nt	-3	nt	1
O=C(C[C@@H]1CC[C@@H](NS(=O)(=O)c2ccc(F)cc2)[C@@H](CO)O1)NCc1ccncn1	nt	nt	nt	1	nt	-5
C[C@H]1CN([C@@H](C)CO)C(=O)c2cc(C3=CCCC3)cnc2O[C@@H]1CN(C)C	nt	nt	nt	1	nt	5
CNC[C@@H]1OCCCC[C@@H](C)Oc2ccc(NS(=O)(=O)c3ccccc3)cc2C(=O)N([C@H](C)CO)C[C@H]1C	nt	nt	nt	-4	nt	0
CC(NC(=O)Cc1ccc(NC2=NC3CS(=O)(=O)CC3S2)cc1)c1ccccc1 (centres undefined)	nt	0	nt	6	3	1
N#CCC(=O)Nc1ccc(C(=O)OCC(=O)NCc2ccc3c(c2)OCO3)cc1	-10	-1	-1	-2	-1	5
Cc1cc(=O)oc2c(CN3CCN(C)CC3)c(O)c(Cl)cc12	-12	0	6	86*	3	2
COCC(=O)N(C)C[C@H]1Oc2cc(C#CC(C)(C)O)ccc2S(=O)(=O)N([C@@H](C)CO)C[C@H]1C	nt	nt	nt	-1	nt	68*
CC(C)(C)OC(=O)N1CCC(NC(=O)c2[nH]cnc2C(=O)Nc2cccc(Cl)c2)CC1	-12	0	45*	2	0	3
O=C(OC1C2CCC1C1CN(CCc3ccccc3)CC12)c1ccccc1 (centres undefined)	2	-3	41*	nt	1	nt
O=C(C1CCCCC1)N1C[C@H]2[C@@H](c3ccccc31)[C@@H](CO)N2Cc1ccccc1Cl	nt	nt	nt	4	nt	-1
Cc1cc(C)c(NC(=O)CNC(=O)[C@@H]2CCCN2C(=O)c2cccs2)c(C)c1	-5	0	-3	-6	3	-1
CN(Cc1ccc(Br)cc1)C(=O)CCN1C(=O)c2cccc([N+](=O)[O-])c2C1=O	-4	1	71*	0	0	4
COc1ccc(Cl)cc1-c1n[nH]c(=S)n1C1CCCCC1	12	-3	-1	nt	0	nt
COc1cc(/C=C/C(=O)OCC(=O)c2ccc3c(c2)NC(=O)CO3)ccc1OC(F)F	-4	0	nt	37*	-1	-8
COc1ccccc1NC(=O)C(C)Sc1nccn1C (centres undefined)	-12	0	-3	2	1	nt
SMILES	PDI turbidity	CAL PDZ FP-1	CAL PDZ FP-2	ERAP1 inh	Rin1-Abl PPI inh	ERp5 block
COc1cc(/C=C(\CC(=O)O)c2nc3ccccc3s2)ccc1OCC(=O)Nc1ccccc1F	3	-4	133*	-5	0	-6
COc1cccc(CN2CCCCN3[C@H](CO)[C@@H](c4ccc(C#Cc5cccnc5)cc4)[C@H]3C2)c1	nt	nt	nt	8	nt	-4
COC(=O)c1sc2nc(C)nc(SCC(=O)C(C)(C)C)c2c1C	-3	-1	43*	0	2	3
C[C@@H]1CN([C@H](C)CO)C(=O)c2cccc(NS(=O)(=O)c3cccs3)c2O[C@H]1CN(C)CC1CC1	nt	nt	nt	0	nt	0
CCOc1ccc(CCN2C(=O)C(=O)N([C@@H](CC(C)C)CN3CCC[C@@H]3CN3C(=O)C(=O)NC[C@@H]3Cc3ccccc3)C[C@@H]2Cc2ccc(O)cc2)cc1	54*	-2	-6	2	2	2
COC(=O)[C@H](CC(C)C)NC(=O)NCCC1=CCCCC1	6	0	76*	0	1	0
CCCNC(=O)[C@@H]1[C@@H](CO)[C@@H]2Cn3c(ccc(-c4ccccc4F)c3=O)[C@@H]2N1CC1CC1	nt	nt	nt	-4	nt	1
COc1ccc(C2C(C(=O)N3CCN(c4ccccn4)CC3)CCC(=O)N2c2cc(OC)c(OC)c(OC)c2)cc1 (centres undefined)	-5	-3	-4	nt	-2	6
COc1ccc(S(=O)(=O)N2CCC(C(=O)N[C@H](C(=O)N3CCCC3)C(C)C)CC2)cc1	1	0	94*	-1	0	4
COc1cc(N)ccc1Cc1ccc(N)cc1OC	7	nt	56*	nt	-1	nt
CO[C@H]1CN(C)C(=O)c2cc(NC(=O)c3ccccc3)ccc2OC[C@@H](C)N(C)C[C@@H]1C	nt	nt	nt	-3	nt	2
S=C(Nc1ccc(-c2nc3ccccc3[nH]2)cc1)Nc1cccnc1	0	-2	43*	-4	0	1
CN(C)S(=O)(=O)Oc1ccc(C(=O)Nc2cccc(C(F)(F)F)c2)cc1	-7	0	38*	-1	1	3
O=C(N/N=C\c1cccc(Cl)c1)c1ccc(Cn2cc(Br)c([N+](=O)[O-])n2)o1	24	4	86*	nt	3	nt
CCOC(=O)Cc1nc2ccccc2n(CC#N)c1=O	1	0	76*	5	1	2
CCOC(=O)c1c(CN(C)C)n(-c2ccccc2)c2cc(Br)c(OC)cc12	7	-1	-5	-1	-3	-1
O=C(CSc1ccc(-c2cccc([N+](=O)[O-])c2)nn1)N1CCCC1	-4	nt	65*	1	-5	-2
COC(=O)c1c(SCC(=O)NC2CCCCC2)[nH]c2ccccc2c1=O	18	-2	31*	-1	1	10
Cc1c(NC2=CC(=O)CC(C)(C)C2)c(=O)n(-c2ccccc2)n1C	3	-1	31*	-4	-4	0
COCCCNC(=O)CN1C(=O)/C(=C\c2ccc(C)cc2)Sc2ccccc21	3	-3	-3	nt	0	nt
O=C(Cc1csc(Nc2nc(=S)[nH]c3ccccc23)n1)N1CCN(c2cccc(Cl)c2)CC1	-5	-1	54*	-1	-1	2
CC1CCC(C(C)C)C(OCC(O)CNC(C)(C)C)C1 (centres undefined)	2	0	80*	6	-2	4
O=C(Nc1cccc(Cl)c1)N1CCN(C/C=C/c2ccccc2)CC1	17	-2	48*	nt	1	nt
O=C1c2ccccc2C(=O)N1COc1ccc(S(=O)(=O)N2CCOCC2)cc1[N+](=O)[O-]	6	-1	50*	2	-1	-2
